Legend:
Design in all cases: dose 5 mg/kg, dosed compound name [14C]CS-1036, route oral
Conditions in all cases: in vivo
Aorta [1] = assay: Drug uptake in albino F344/DuCrlCrlj rat aorta assessed as ng equivalent of CS-1036 at 5 mg/kg, po after 4 hrs by liquid scintillation counting; format: ADME, organism-based
[2] = Drug uptake in albino F344/DuCrlCrlj rat trachea at 5 mg/kg, po after 1 hr by liquid scintillation counting; format: ADME, organism-based
Heart [3] = assay: Drug uptake in albino F344/DuCrlCrlj rat heart at 5 mg/kg, po after 1 hr by liquid scintillation counting; format: ADME, organism-based
Thymus [4] = assay: Drug uptake in albino F344/DuCrlCrlj rat thymus assessed as ng equivalent of CS-1036 at 5 mg/kg, po after 168 hrs by liquid scintillation counting; format: ADME, organism-based
Kidney = assay: Drug uptake in albino F344/DuCrlCrlj rat kidney at 5 mg/kg, po after 168 hrs by liquid scintillation counting; format: ADME, organism-based
Aorta [5] = assay: Drug uptake in albino F344/DuCrlCrlj rat aorta at 5 mg/kg, po after 8 hrs by liquid scintillation counting; format: ADME, organism-based
Pancreas = assay: Drug uptake in albino F344/DuCrlCrlj rat pancreas assessed as ng equivalent of CS-1036 at 5 mg/kg, po after 8 hrs by liquid scintillation counting; format: ADME, organism-based
Blood [6] = assay: Drug uptake in albino F344/DuCrlCrlj rat blood at 5 mg/kg, po after 24 hrs by liquid scintillation counting; format: ADME, organism-based
How it was run: (§1)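 Male F344/DuCrlCrlj rats (159–167 g; n = 3 per time point) received a single oral dose of [14C]CS-1036 at 5 mg/kg. Blood was taken from the abdominal aorta at 1, 4, 8, 24, 72, 168 and 336 h. Radioactivity was counted by LSC with external-standard efficiency correction. Results were converted to ng equivalent of CS-1036/ml using specific activity and sample volume, and reported as mean + S.D.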

Thymus [7] = assay: Drug uptake in albino F344/DuCrlCrlj rat thymus at 5 mg/kg, po after 8 hrs by liquid scintillation counting; format: ADME, organism-based
Lung [8] = assay: Drug uptake in albino F344/DuCrlCrlj rat lung assessed as ng equivalent of CS-1036 at 5 mg/kg, po after 4 hrs by liquid scintillation counting; format: ADME, organism-based
Adrenal gland [9] = assay: Drug uptake in albino F344/DuCrlCrlj rat adrenal gland assessed as ng equivalent of CS-1036 at 5 mg/kg, po after 336 hrs by liquid scintillation counting; format: ADME, organism-based
Adrenal gland [10] = assay: Drug uptake in albino F344/DuCrlCrlj rat adrenal gland assessed as ng equivalent of CS-1036 at 5 mg/kg, po after 168 hrs by liquid scintillation counting; format: ADME, organism-based
Zone of skin = assay: Drug uptake in albino F344/DuCrlCrlj rat skin assessed as ng equivalent of CS-1036 at 5 mg/kg, po after 336 hrs by liquid scintillation counting; format: ADME, organism-based
[11] = Drug uptake in albino F344/DuCrlCrlj rat bone marrow at 5 mg/kg, po after 1 hr by liquid scintillation counting; format: ADME, organism-based
Lung [12] = assay: Drug uptake in albino F344/DuCrlCrlj rat lung at 5 mg/kg, po after 4 hrs by liquid scintillation counting; format: ADME, organism-based
[13] = Drug uptake in albino F344/DuCrlCrlj rat bone marrow at 5 mg/kg, po after 8 hrs by liquid scintillation counting; format: ADME, organism-based
[14] = Drug uptake in albino F344/DuCrlCrlj rat mandibular gland at 5 mg/kg, po after 24 hrs by liquid scintillation counting; format: ADME, organism-based
[15] = Drug uptake in albino F344/DuCrlCrlj rat mandibular gland at 5 mg/kg, po after 336 hrs by liquid scintillation counting; format: ADME, organism-based
Harderian gland = assay: Drug uptake in albino F344/DuCrlCrlj rat harderian gland at 5 mg/kg, po after 168 hrs by liquid scintillation counting; format: ADME, organism-based
Adrenal gland [16] = assay: Drug uptake in albino F344/DuCrlCrlj rat adrenal gland at 5 mg/kg, po after 336 hrs by liquid scintillation counting; format: ADME, organism-based
[17] = Drug uptake in albino F344/DuCrlCrlj rat bone marrow assessed as ng equivalent of CS-1036 at 5 mg/kg, po after 336 hrs by liquid scintillation counting; format: ADME, organism-based
Small intestine = assay: Drug uptake in albino F344/DuCrlCrlj rat small intestine assessed as ng equivalent of CS-1036 at 5 mg/kg, po after 168 hrs by liquid scintillation counting; format: ADME, organism-based
[18] = Drug uptake in albino F344/DuCrlCrlj rat fat at 5 mg/kg, po after 24 hrs by liquid scintillation counting; format: ADME, organism-based, Adipose tissue
How it was run: (§2)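 Male F344/DuCrlCrlj rats (bought at 7 weeks, acclimatized 5–6 days; 159–167 g; n = 3 per time point) received a single oral dose of [14C]CS-1036 at 5 mg/kg. White adipose tissue was collected after abdominal aortic bleeding at 1, 4, 8, 24, 72, 168 or 336 h. Samples were counted by LSC with external-standard efficiency correction. Results were converted to ng equivalents per g from specific activity and sample weight.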

Heart [19] = assay: Drug uptake in albino F344/DuCrlCrlj rat heart at 5 mg/kg, po after 168 hrs by liquid scintillation counting; format: ADME, organism-based
Large intestine = assay: Drug uptake in albino F344/DuCrlCrlj rat large intestine assessed as ng equivalent of CS-1036 at 5 mg/kg, po after 168 hrs by liquid scintillation counting; format: ADME, organism-based
Cerebellum = assay: Drug uptake in albino F344/DuCrlCrlj rat cerebellum assessed as ng equivalent of CS-1036 at 5 mg/kg, po after 168 hrs by liquid scintillation counting; format: ADME, organism-based
[20] = Drug uptake in albino F344/DuCrlCrlj rat urinary bladder assessed as ng equivalent of CS-1036 at 5 mg/kg, po after 336 hrs by liquid scintillation counting; format: ADME, organism-based
Liver = assay: Drug uptake in albino F344/DuCrlCrlj rat liver at 5 mg/kg, po after 24 hrs by liquid scintillation counting; format: ADME, organism-based
[21] = Drug uptake in albino F344/DuCrlCrlj rat fat at 5 mg/kg, po after 72 hrs by liquid scintillation counting; format: ADME, organism-based, Adipose tissue; how it was run: as §2
Spleen = assay: Drug uptake in albino F344/DuCrlCrlj rat spleen at 5 mg/kg, po after 8 hrs by liquid scintillation counting; format: ADME, organism-based
[22] = Drug uptake in albino F344/DuCrlCrlj rat bone marrow assessed as ng equivalent of CS-1036 at 5 mg/kg, po after 72 hrs by liquid scintillation counting; format: ADME, organism-based
[23] = Drug uptake in albino F344/DuCrlCrlj rat brown fat at 5 mg/kg, po after 4 hrs by liquid scintillation counting; format: ADME, organism-based, Brown adipose tissue
[24] = Drug uptake in albino F344/DuCrlCrlj rat fat assessed as ng equivalent of CS-1036 at 5 mg/kg, po after 4 hrs by liquid scintillation counting; format: ADME, organism-based, Adipose tissue; how it was run: as §2
[25] = Drug uptake in albino F344/DuCrlCrlj rat urinary bladder assessed as ng equivalent of CS-1036 at 5 mg/kg, po after 1 hr by liquid scintillation counting; format: ADME, organism-based
Blood [26] = assay: Drug uptake in albino F344/DuCrlCrlj rat blood assessed as ng equivalent of CS-1036 at 5 mg/kg, po after 336 hrs by liquid scintillation counting; format: ADME, organism-based; how it was run: as §1

Work on `C[C@H]1O[C@@H](O[C@H]2[C@H](O)[C@@H](O)[C@@H](O[14C@H]3[14C@H](O)[14CH2]N[14C@@H]3[14CH2]O)O[C@@H]2CO)[C@H](O)[C@@H](O)[C@@H]1O` yielded a Radiolabel recovery (Aorta [1]) of 13.3 ngequiv/g, a Radiolabel recovery [2] of 41.1 ngequiv/g and a Radiolabel recovery (Heart [3]) of 27.9 ngequiv/g. It also gave a Radiolabel recovery (Thymus [4]) of 5.4 ngequiv/g, a Radiolabel recovery (Kidney) of 27 ngequiv/g and a Radiolabel recovery (Aorta [5]) of 57.3 ngequiv/g. For the same compound, the Radiolabel recovery (Pancreas) was 71 ngequiv/g, the Radiolabel recovery (Blood [6]) was 35.7 ngequiv/ml and the Radiolabel recovery (Thymus [7]) was 43.4 ngequiv/g. For the same compound, the Radiolabel recovery (Lung [8]) was 10.3 ngequiv/g, the Radiolabel recovery (Adrenal gland [9]) was 8.2 ngequiv/g and the Radiolabel recovery (Adrenal gland [10]) was 93 ngequiv/g. It also gave a Radiolabel recovery (Zone of skin) of 16.4 ngequiv/g, a Radiolabel recovery [11] of 34.9 ngequiv/g and a Radiolabel recovery (Lung [12]) of 37.8 ngequiv/g. It also gave a Radiolabel recovery [13] of 75 ngequiv/g, a Radiolabel recovery [14] of 118 ngequiv/g and a Radiolabel recovery [15] of 8.58 ngequiv/g. For the same compound, the Radiolabel recovery (Harderian gland) was 17.1 ngequiv/g, the Radiolabel recovery (Adrenal gland [16]) was 19.5 ngequiv/g and the Radiolabel recovery [17] was 11.4 ngequiv/g. It also gave a Radiolabel recovery (Small intestine) of 5.5 ngequiv/g, a Radiolabel recovery [18] of 82.9 ngequiv/g and a Radiolabel recovery (Heart [19]) of 13.8 ngequiv/g. It also gave a Radiolabel recovery (Large intestine) of 19 ngequiv/g, a Radiolabel recovery (Cerebellum) of 3.37 ngequiv/g and a Radiolabel recovery [20] of 5.5 ngequiv/g. For the same compound, the Radiolabel recovery (Liver) was 266 ngequiv/g, the Radiolabel recovery [21] was 194 ngequiv/g and the Radiolabel recovery (Spleen) was 84.8 ngequiv/g. It also gave a Radiolabel recovery [22] of 18.1 ngequiv/g, a Radiolabel recovery [23] of 25.8 ngequiv/g and a Radiolabel recovery [24] of 1.74 ngequiv/g. For the same compound, the Radiolabel recovery [25] was 520 ngequiv/g and the Radiolabel recovery (Blood [26]) was 0.2 ngequiv/ml.
